The source of these data is ChEMBL document CHEMBL3352604, “Development of novel azabenzofuran TRPA1 antagonists as in vivo tools” (Bioorg Med Chem Lett, 2014).

Data set [1] is described as follows: Clearance in human liver microsomes. Format: ADME. To be noted: read-out: CLH.
Data set [2] is described as follows: Clearance in rat liver microsomes. Format: ADME. As to conditions: read-out: CLH.
In data set [3] the target is T1, Transient receptor potential cation channel subfamily A member 1 (Homo sapiens, UniProt O75762). Description: Antagonist activity at human TRPA1 assessed as inhibition of AITC-induced calcium uptake by [45Ca2+] fluorimetry assay. Summed up:
(§1)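 Antagonism read by 45Ca2+ fluorimetry in cells expressing rat or human TRPA1. IC50 determined. Where no IC50 was obtained, % inhibition was measured at a single 2 μM point.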

Data set [4] in a line: Solubility in 0.01 N HCl solution in water. The data set is classed as physicochemical. Summed up: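 Solubility measured in 0.01 N hydrogen chloride solution in water.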
For data set [5], the target named is T2, Transient receptor potential cation channel subfamily A member 1 (Rattus norvegicus, UniProt Q6RI86). The data set is described as follows: Agonist activity at rat TRPA1 by [45Ca2+] fluorimetry assay.
T2 sequence (Q6RI86 whole entry): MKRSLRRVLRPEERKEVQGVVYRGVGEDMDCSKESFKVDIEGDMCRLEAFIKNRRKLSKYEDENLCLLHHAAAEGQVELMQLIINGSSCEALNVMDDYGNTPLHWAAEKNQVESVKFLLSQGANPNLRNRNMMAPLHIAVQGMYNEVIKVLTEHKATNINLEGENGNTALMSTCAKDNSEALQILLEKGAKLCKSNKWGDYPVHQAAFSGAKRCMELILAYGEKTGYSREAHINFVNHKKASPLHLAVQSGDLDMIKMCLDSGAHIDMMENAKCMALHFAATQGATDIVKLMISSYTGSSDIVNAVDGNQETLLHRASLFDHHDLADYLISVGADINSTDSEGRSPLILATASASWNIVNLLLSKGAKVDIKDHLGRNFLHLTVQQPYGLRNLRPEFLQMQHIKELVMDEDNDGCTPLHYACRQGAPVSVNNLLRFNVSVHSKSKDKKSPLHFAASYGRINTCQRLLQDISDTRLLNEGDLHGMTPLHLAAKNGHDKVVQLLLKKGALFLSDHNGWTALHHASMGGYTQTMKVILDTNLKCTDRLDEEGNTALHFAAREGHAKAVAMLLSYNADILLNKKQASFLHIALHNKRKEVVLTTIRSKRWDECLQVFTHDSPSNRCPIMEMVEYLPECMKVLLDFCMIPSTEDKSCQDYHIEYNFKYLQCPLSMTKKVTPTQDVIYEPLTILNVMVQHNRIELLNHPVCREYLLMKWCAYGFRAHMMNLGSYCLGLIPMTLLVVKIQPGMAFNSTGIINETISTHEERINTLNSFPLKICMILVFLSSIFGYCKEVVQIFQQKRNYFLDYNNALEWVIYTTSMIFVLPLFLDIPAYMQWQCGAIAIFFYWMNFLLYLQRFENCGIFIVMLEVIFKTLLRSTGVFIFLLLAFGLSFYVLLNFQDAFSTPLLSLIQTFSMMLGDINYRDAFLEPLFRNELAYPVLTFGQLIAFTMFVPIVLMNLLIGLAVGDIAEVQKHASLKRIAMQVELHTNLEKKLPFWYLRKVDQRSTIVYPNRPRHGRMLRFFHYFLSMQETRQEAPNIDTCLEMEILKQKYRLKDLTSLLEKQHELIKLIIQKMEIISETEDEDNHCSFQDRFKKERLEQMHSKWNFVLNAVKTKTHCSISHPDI
Data set [6] has as its target T2, Transient receptor potential cation channel subfamily A member 1. Description: Antagonist activity at rat TRPA1 assessed as inhibition of AITC-induced calcium uptake by [45Ca2+] fluorimetry assay. The procedure, abridged: as §1
For data set [7], the target named is T1, Transient receptor potential cation channel subfamily A member 1. Description: Agonist activity at human TRPA1 by [45Ca2+] fluorimetry assay.
Data set [8] in a line: Solubility in fasted state simulated intestinal fluid at pH 6.8. The data set is classed as ADME.
Data set [9] can be described thus: Solubility in PBS buffer at pH 7.4. The data set is classed as physicochemical. The procedure, abridged:
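Solubility measured in phosphate buffered saline, pH 7.4.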

Data set [10] concerns Rattus norvegicus. The data set is described as follows: Unbound clearance in Sprague-Dawley rat at 0.5 mg/kg, iv. The data set is classed as ADME, organism-based. More on the design: dose 0.5 mg/kg, route intravenous. As to conditions: in vivo. The procedure, abridged: (§2)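 Male Sprague-Dawley rats (n = 3) given 0.5 mg/kg iv in DMSO.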
The nature of data set [11]: Volume of distribution at steady state in Sprague-Dawley rat at 0.5 mg/kg, iv. The data set is classed as ADME, organism-based. More on the design: dose 0.5 mg/kg, route intravenous. To be noted: in vivo, read-out: Vdss. The procedure, abridged: as §2
A short description of data set [12]: Clearance in Sprague-Dawley rat at 0.5 mg/kg, iv. The data set is classed as ADME, organism-based. More on the design: dose 0.5 mg/kg, route intravenous. To be noted: in vivo. Summed up:
as §2

A short description of data set [13]: Oral bioavailability in fasted Sprague-Dawley rat at 10 mg/kg. Format: ADME, organism-based. To be noted: in vivo. Summed up: (§3)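 Male Sprague-Dawley rats (n = 3) dosed po in 2% HPMC, 1% Tween 80 in H2O, pH 2.2 with MSA. Animals fasted during the PK study.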
Data set [14] deals with Rattus norvegicus. Description: fCmax in fasted Sprague-Dawley rat at 10 mg/kg, po. The data set is classed as ADME, organism-based. To be noted: in vivo. More on the design: dose 10 mg/kg, route oral. Summed up: as §3
Data set [15] in a line: Fraction unbound in rat plasma by equilibrium dialysis method. The data set is classed as ADME, cell-free. Background: Equilibrium dialysis compares concentrations on both sides of a semipermeable membrane.
Data set [16] can be described thus: Half life in Sprague-Dawley rat at 0.5 mg/kg, iv. As to conditions: in vivo. Format: ADME, organism-based. Further details: dose 0.5 mg/kg, route intravenous. The procedure, abridged:
as §2

Converted amounts (≈) assume the structure as drawn. Where only a bound is given, the exact number is not on record here.

T1 sequence (O75762 whole entry): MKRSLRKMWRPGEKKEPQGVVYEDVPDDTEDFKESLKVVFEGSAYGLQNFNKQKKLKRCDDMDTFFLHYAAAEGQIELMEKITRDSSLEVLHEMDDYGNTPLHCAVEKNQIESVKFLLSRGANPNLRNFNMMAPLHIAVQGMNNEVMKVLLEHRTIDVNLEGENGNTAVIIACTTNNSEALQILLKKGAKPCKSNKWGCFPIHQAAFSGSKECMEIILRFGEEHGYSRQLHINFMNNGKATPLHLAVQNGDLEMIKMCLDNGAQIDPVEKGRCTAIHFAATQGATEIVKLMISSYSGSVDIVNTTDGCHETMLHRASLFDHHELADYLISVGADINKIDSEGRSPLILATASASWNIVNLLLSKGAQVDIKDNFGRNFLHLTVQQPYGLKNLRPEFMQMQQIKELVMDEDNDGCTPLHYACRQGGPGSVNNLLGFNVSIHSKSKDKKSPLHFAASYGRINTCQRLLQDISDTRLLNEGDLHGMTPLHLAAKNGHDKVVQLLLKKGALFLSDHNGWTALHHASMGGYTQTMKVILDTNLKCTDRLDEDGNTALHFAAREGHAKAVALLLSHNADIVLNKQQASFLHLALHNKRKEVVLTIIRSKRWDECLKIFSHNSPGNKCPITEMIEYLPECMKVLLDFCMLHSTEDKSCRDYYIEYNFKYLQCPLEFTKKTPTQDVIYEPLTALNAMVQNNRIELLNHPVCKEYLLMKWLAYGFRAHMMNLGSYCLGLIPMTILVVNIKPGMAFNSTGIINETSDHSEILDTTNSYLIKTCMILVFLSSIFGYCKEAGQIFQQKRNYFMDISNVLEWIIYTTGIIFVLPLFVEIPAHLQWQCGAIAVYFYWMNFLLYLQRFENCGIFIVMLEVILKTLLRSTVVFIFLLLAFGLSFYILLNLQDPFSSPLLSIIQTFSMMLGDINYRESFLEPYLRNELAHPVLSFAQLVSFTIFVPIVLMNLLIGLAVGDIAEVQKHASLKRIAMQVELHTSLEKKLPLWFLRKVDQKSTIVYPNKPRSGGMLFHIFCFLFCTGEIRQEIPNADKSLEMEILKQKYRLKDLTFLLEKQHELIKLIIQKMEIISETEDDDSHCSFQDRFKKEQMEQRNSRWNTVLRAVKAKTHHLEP

For the compound `O=C1C2=C(NC(=S)NC2c2cccc(OCc3cccnc3)c2)c2ccccc21` (centres undefined), the microsomal CLint in [1] was determined as 150 µL/min/mg; in data set [2], 250 µL/min/mg. Besides, the IC50 – broadly, the concentration that gives 50% inhibition – in [3] was found to be 710 nM; in data set [6] it was 360 nM. The values for the solubility in data set [4], in [8] and in data set [9] were 140 µg/mL (≈ 350 µM), 15 µg/mL (≈ 37.5 µM) and 1 µg/mL (≈ 2.5 µM), respectively. For the same compound, the EC50 in data set [5] and in [7] was > 40000 nM in each case.

Take `COCCCOc1cccc(C2NC(=S)NC3=C2C(=O)c2ccccc23)c1` (racemic): the IC50 was determined as 30 nM in data set [3] and 28 nM in data set [6]. Moreover, the solubility (commonly the dissolved amount per volume that the medium holds) in data set [4] was 1 µg/mL (≈ 2.63 µM); in [8], 23 µg/mL (≈ 60.5 µM); in data set [9], 10 µg/mL (≈ 26.3 µM). Also, the half-maximal effective concentration (EC50) in data set [5] and in data set [7] was > 40000 nM in each case.

In turn, `COCCCOc1cccc([C@H]2NC(=S)NC3=C2C(=O)c2ccccc23)c1` gave a CL free in [10] of 4830 mL/min/kg. The Vd in [11] was 4.7 L/kg. The values for the microsomal CLint in data set [1] and in [2] were 150 µL/min/mg and 230 µL/min/mg, respectively. Besides, in data set [12], the clearance (in general, the volume of plasma or blood freed of the substance per unit of time) is 48.3 mL/min/kg. The bioavailability (usually dose-corrected exposure relative to a reference, in per cent) in data set [13] came to 10%. In addition, the fCmax in [14] worked out at 0.005 µM. In addition, in data set [15], the fraction unbound – broadly, the share of the substance not bound to proteins or other matrix – is 0.01. The IC50 amounted to 26 nM in data set [3] and 19 nM in data set [6]. Further, the solubility in data set [4] is 5 µg/mL (≈ 13.1 µM); in [8] it was 12 µg/mL (≈ 31.5 µM); in data set [9], 4 µg/mL (≈ 10.5 µM). For the same compound, the half-life (usually how long it takes for the measured level to halve) in [16] is 2.1 h. The EC50 in data set [5] and in data set [7] was > 40000 nM each time.

As for `S=C1Nc2c(oc3ncccc23)C(c2cccc(OCc3cccnc3)c2)N1` (centres undefined), the microsomal CLint turned out to be 100 µL/min/mg in data set [1] and 40 µL/min/mg in data set [2]. Besides, the results for the concentration for half-maximal inhibition (IC50) in data set [3] and in [6] were 940 nM and 1300 nM, respectively. Further, the values for the solubility in data set [4], in [8] and in data set [9] were 200 µg/mL (≈ 515 µM), 21 µg/mL (≈ 54.1 µM) and 15 µg/mL (≈ 38.6 µM), respectively. For the same compound, the EC50 in data set [5] and in data set [7] was > 40000 nM each time.

For the compound `COCCCOc1cccc([C@H]2NC(=S)Nc3c2oc2ccccc32)c1`, the microsomal CLint in data set [1] was 90 µL/min/mg; in [2], 350 µL/min/mg. Besides, the figures for the IC50 in data set [3] and in data set [6] were 590 nM and 230 nM, respectively. For the same compound, the solubility in data set [4] was 1 µg/mL (≈ 2.71 µM); in data set [8], 23 µg/mL (≈ 62.4 µM); in data set [9], 1 µg/mL (≈ 2.71 µM). Moreover, the EC50 in data set [5] and in [7] was > 40000 nM in each case.

For `COCCCOc1cccc(C2NC(=S)Nc3c2oc2c(F)cccc32)c1` (centres undefined), the microsomal CLint was 70 µL/min/mg in data set [1] and 140 µL/min/mg in data set [2]. Also, the results for the IC50 in data set [3] and in data set [6] were 200 nM and 140 nM, respectively. The results for the solubility in data set [4], in [8] and in data set [9] were 14 µg/mL (≈ 36.2 µM), 66 µg/mL (≈ 171 µM) and 17 µg/mL (≈ 44 µM), respectively. In addition, the concentration for a half-maximal effect (EC50) in data set [5] and in data set [7] was > 40000 nM throughout.
